Each structure is given as a SMILES string.

The nature of one series: Half life in rat liver microsomes at 2 uM.
Settings: not given
It counts as ADME, Microsome. Background: Liver microsomes are a subcellular fraction often used to study metabolism.
On to `CC(C)N(c1ccc(Oc2ccccc2C(F)(F)F)cc1C(=O)O)C(=O)[C@H]1CC[C@H](C)CC1`, for which the half-life – broadly, the time needed for the level to fall by half in the phase considered – at 2 µM was found to be 1.53 h.

Consider `COc1ccnc(Oc2ccc3c(c2)c(=O)ncn3Cc2ccc(F)cc2F)c1C(F)(F)F`, for which the half-life at 2 µM is 0.433 h.

`O=c1ncn(Cc2c(F)cc(F)cc2F)c2ccc(Oc3cccnc3C(F)(F)F)cc12` displayed a half-life at 2 µM of 0.367 h.

Compound `COc1ccnc(Oc2ccc3c(c2)c(=O)ncn3Cc2c(F)cc(F)cc2F)c1C(F)(F)F` returned a half-life at 2 µM of 0.25 h.

`CC(C)N(c1ccc(Oc2ncccc2C(F)(F)F)cc1C(=O)O)C(=O)[C@H]1CC[C@H](C)CC1` registered a half-life at 2 µM of 1 h.

Compound `O=c1ncn(Cc2ccc(Br)cc2F)c2ccc(Oc3ncccc3C(F)(F)F)cc12` returned a half-life at 2 µM of 1 h.

For `Cc1ccc(Cn2cnc(=O)c3cc(Oc4ncccc4C(F)(F)F)ccc32)c(F)c1`, the half-life at 2 µM is 0.25 h.

Turning to `O=c1ncn(Cc2ccc(F)cc2F)c2ccc(Oc3ncccc3C(F)(F)F)cc12`, the half-life at 2 µM stood at 0.517 h.

The compound `O=c1ncn(Cc2c(F)cc(F)cc2F)c2ccc(Oc3ncccc3C(F)(F)F)cc12` showed a half-life at 2 µM of 0.633 h.

A short description of another series: Lipophilicity, log D of the compound at pH 7.4. It counts as physicochemical. The settings on record: buffer.
For `COc1ccc2c(c1)c(=O)ncn2Cc1ccc(F)cc1F`, the logD (commonly the decadic logarithm of the distribution of all forms, ionised or not, between an organic phase and buffer at a given pH) was found to be 1.8.

`O=c1ncn(Cc2ccc(F)cc2F)c2ccc(Oc3ccncc3C(F)(F)F)cc12` gave a logD of 3.

The compound `COc1ccnc(Oc2ccc3c(c2)c(=O)ncn3Cc2ccc(F)cc2F)c1C(F)(F)F` gave a log distribution coefficient (logD) of 3.5.

Consider `O=c1ncn(Cc2c(F)cc(F)cc2F)c2ccc(Oc3cnccc3C(F)(F)F)cc12`, for which the logD was 3.

For the compound `O=c1ncn(Cc2c(F)cc(F)cc2F)c2ccc(Oc3cccnc3C(F)(F)F)cc12`, the logD was 2.9.

Compound `O=c1ncn(Cc2c(F)cc(F)cc2F)c2ccc(Oc3ccccc3C(F)(F)F)cc12` displayed a pH-dependent lipophilicity (logD) of 4.2.

Regarding `O=c1ncn(Cc2c(F)cc(F)cc2F)c2ccc(Oc3ccccc3)cc12`, the logD is 3.2.

On to `COc1ccnc(Oc2ccc3c(c2)c(=O)ncn3Cc2c(F)cc(F)cc2F)c1C(F)(F)F`, for which the log distribution coefficient (logD) is 3.3.

Take `O=c1nc[nH]c2ccc(Oc3ncccc3C(F)(F)F)cc12`: the log distribution coefficient (logD) is 2.5.

`O=c1ncn(CC2CCCC2)c2ccc(Oc3ncccc3C(F)(F)F)cc12`: the log distribution coefficient (logD) was determined as 3.3.

The compound `Cc1ccc(Cn2cnc(=O)c3cc(Oc4ncccc4C(F)(F)F)ccc32)cc1` had a pH-dependent lipophilicity (logD) of 3.7.

For the compound `Cc1ccc(Cn2cnc(=O)c3cc(Oc4ncccc4C(F)(F)F)ccc32)c(F)c1`, the log distribution coefficient (logD) amounted to 3.8.

In turn, `O=c1ncn(Cc2c(F)cc(F)cc2F)c2ccc(Oc3ncccc3C(F)(F)F)cc12` showed a logD of 3.3.

In turn, `O=c1ncn(Cc2ccc(F)cc2F)c2cc(F)c(Oc3ncccc3C(F)(F)F)cc12` came in with a pH-dependent lipophilicity (logD) of 3.9.

Another series can be described thus: Permeability across apical to basolateral side in human Caco2 cells at 10 uM. Format: ADME, cell-based. The note with it: Caco-2, read-out: permeability. In short, it runs like this:
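Caco-2 monolayer, apical-to-basolateral transport at 10 µM across a pH 6.8–7.4 gradient; apparent permeability in cm/s ×10^-6.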
On the technique in general: Caco-2 monolayers are a common model of the intestinal barrier.
As to `CC(C)N(c1ccc(Oc2ccccc2C(F)(F)F)cc1C(=O)O)C(=O)[C@H]1CC[C@H](C)CC1`, the Papp A→B at 10 µM amounted to 17 ×10⁻⁶ cm/s.

Take `COc1ccnc(Oc2ccc3c(c2)c(=O)ncn3Cc2ccc(F)cc2F)c1C(F)(F)F`: the Papp A→B at 10 µM was determined as 11 ×10⁻⁶ cm/s.

For the compound `O=c1ncn(Cc2c(F)cc(F)cc2F)c2ccc(Oc3cccnc3C(F)(F)F)cc12`, the Papp A→B at 10 µM is 11 ×10⁻⁶ cm/s.

As for `COc1ccnc(Oc2ccc3c(c2)c(=O)ncn3Cc2c(F)cc(F)cc2F)c1C(F)(F)F`, the Papp A→B at 10 µM worked out at 7.9 ×10⁻⁶ cm/s.

`CC(C)N(c1ccc(Oc2ncccc2C(F)(F)F)cc1C(=O)O)C(=O)[C@H]1CC[C@H](C)CC1`: the Papp A→B at 10 µM was determined as 19 ×10⁻⁶ cm/s.

Take `O=c1ncn(Cc2ccc(Br)cc2F)c2ccc(Oc3ncccc3C(F)(F)F)cc12`: the Papp A→B at 10 µM turned out to be 7.1 ×10⁻⁶ cm/s.

As to `Cc1ccc(Cn2cnc(=O)c3cc(Oc4ncccc4C(F)(F)F)ccc32)c(F)c1`, the Papp A→B at 10 µM was 8.4 ×10⁻⁶ cm/s.

With `O=c1ncn(Cc2ccc(F)cc2F)c2ccc(Oc3ncccc3C(F)(F)F)cc12`, the Papp A→B at 10 µM worked out at 13 ×10⁻⁶ cm/s.

With `O=c1ncn(Cc2c(F)cc(F)cc2F)c2ccc(Oc3ncccc3C(F)(F)F)cc12`, the Papp A→B at 10 µM amounted to 12 ×10⁻⁶ cm/s.

A further series in a line: Half life in human liver microsomes at 2 uM.
Settings: not given
Format: ADME, Microsome.
Consider `CC(C)N(c1ccc(Oc2ccccc2C(F)(F)F)cc1C(=O)O)C(=O)[C@H]1CC[C@H](C)CC1`, for which the half-life at 2 µM was found to be 1.98 h.

For `COc1ccnc(Oc2ccc3c(c2)c(=O)ncn3Cc2ccc(F)cc2F)c1C(F)(F)F`, the half-life at 2 µM is 1.33 h.

`O=c1ncn(Cc2c(F)cc(F)cc2F)c2ccc(Oc3cccnc3C(F)(F)F)cc12` displayed a half-life at 2 µM of over 5 h.

Consider `COc1ccnc(Oc2ccc3c(c2)c(=O)ncn3Cc2c(F)cc(F)cc2F)c1C(F)(F)F`, for which the half-life at 2 µM came out at 1.4 h.

On to `CC(C)N(c1ccc(Oc2ncccc2C(F)(F)F)cc1C(=O)O)C(=O)[C@H]1CC[C@H](C)CC1`, for which the half-life at 2 µM amounted to 1.15 h. This half-life at 2 µM and that of the compound before are within 1.5-fold of each other.

`O=c1ncn(Cc2ccc(Br)cc2F)c2ccc(Oc3ncccc3C(F)(F)F)cc12` gave a half-life at 2 µM of 1.55 h.

The compound `Cc1ccc(Cn2cnc(=O)c3cc(Oc4ncccc4C(F)(F)F)ccc32)c(F)c1` had a half-life at 2 µM of 0.75 h.

The compound `O=c1ncn(Cc2ccc(F)cc2F)c2ccc(Oc3ncccc3C(F)(F)F)cc12` had a half-life at 2 µM of 1.83 h.

`O=c1ncn(Cc2c(F)cc(F)cc2F)c2ccc(Oc3ncccc3C(F)(F)F)cc12` yielded a half-life at 2 µM of 2.05 h. The half-life at 2 µM values of the last two compounds are within 1.5-fold of each other.
